Columns and labels:
Type in all cases: ADME
[1] = system: Liver microsome; assay: Drug metabolism in Sprague-Dawley rat liver microsomes assessed as formation of 2-amino-3-((1-carboxy-2-(4-((6-methoxy-1-methyl-1H-benzo[d]imidazol-2-yl)methoxy)phenyl)ethyl)disulfanyl)propanoic acid at 20 uM by radio-HPLC/LC-MS/MS analysis
[2] = target: Cytochrome P450 2D6 (Homo sapiens, UniProt P10635); assay: Activity of human CYP2D6 expressed in microsomes isolated from baculovirus infected insect cell assessed as enzyme-mediated 5-(4-((6-hydroxy-1-methyl-1H-benzo[d]imidazol-2-yl)methoxy)benzyl)thiazolidine-2,4-dione formation at 20 uM after 2 hrs by radio-HPLC/LC-MS/MS analysis in presence of NADPH-generating system and NADPH-generating system/SAM
Sequence of Cytochrome P450 2D6 (P10635 whole entry): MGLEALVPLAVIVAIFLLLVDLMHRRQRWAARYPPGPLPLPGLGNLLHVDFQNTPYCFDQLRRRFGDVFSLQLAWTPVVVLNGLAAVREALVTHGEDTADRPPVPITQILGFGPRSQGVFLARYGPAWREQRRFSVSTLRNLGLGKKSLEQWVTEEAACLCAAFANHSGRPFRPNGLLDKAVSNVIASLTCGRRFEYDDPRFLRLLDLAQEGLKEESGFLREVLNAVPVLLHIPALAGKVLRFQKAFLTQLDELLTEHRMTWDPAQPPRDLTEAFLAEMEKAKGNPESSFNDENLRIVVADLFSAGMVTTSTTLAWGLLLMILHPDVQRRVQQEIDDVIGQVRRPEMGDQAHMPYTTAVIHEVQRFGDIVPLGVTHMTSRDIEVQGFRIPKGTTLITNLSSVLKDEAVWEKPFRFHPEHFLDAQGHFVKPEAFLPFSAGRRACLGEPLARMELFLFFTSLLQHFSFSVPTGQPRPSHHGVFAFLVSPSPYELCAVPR

[3] = target: T1, UDP-glucuronosyltransferase 1A1 (Homo sapiens, UniProt P22309); assay: (§1) Activity of human UGT1A1 expressed in microsomes isolated from baculovirus infected insect cell assessed as enzyme-mediated (2S,3S,4S,5R,6R)-3,4,5-trihydroxy-6-(5-(4-((6-methoxy-1-methyl-1H-benzo[d]imidazol-2-yl)methoxy)benzyl)-2,4-dioxothiazolidin-3-yl)tetrahydro-2H-pyran-2-carboxylic acid formation at 20 uM after 4 hrs by radio-HPLC/LC-MS/MS analysis in presence of UDPGA
T1 sequence (P22309 whole entry): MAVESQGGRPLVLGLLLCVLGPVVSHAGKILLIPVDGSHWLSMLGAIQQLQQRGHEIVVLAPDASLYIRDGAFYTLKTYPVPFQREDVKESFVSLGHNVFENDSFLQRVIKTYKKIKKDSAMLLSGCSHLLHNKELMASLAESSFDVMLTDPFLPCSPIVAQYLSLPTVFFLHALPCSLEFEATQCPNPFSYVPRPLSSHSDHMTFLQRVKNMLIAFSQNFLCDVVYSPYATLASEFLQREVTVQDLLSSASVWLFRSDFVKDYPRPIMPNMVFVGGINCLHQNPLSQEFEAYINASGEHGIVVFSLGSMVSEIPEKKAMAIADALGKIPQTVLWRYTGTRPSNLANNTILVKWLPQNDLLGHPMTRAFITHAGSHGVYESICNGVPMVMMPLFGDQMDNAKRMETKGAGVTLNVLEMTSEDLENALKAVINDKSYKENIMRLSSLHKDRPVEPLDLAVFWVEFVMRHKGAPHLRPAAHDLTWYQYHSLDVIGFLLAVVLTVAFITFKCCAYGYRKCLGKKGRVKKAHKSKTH
Outline: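 Alamethicin (50 μg/mg protein, 15 min on ice) pretreated expressed human UGT microsomes (1 mg/ml protein) from baculovirus-infected insect cells. Incubation with [¹⁴C]rivoglitazone (20 μM) in 100 mM Tris-HCl (pH 7.5) with 10 mM MgCl₂, started by 5 mM UDPGA, 4 h at 37°C with shaking. UGT insect-cell control supersomes were run alongside. Acetonitrile stop, concentrated supernatant analysed by radio-HPLC, LC-MS and LC-MS/MS.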

[4] = target: T2, UDP-glucuronosyltransferase 2B7 (Homo sapiens, UniProt P16662); assay: as §1, with “UGT2B7” for “UGT1A1”, “UDPGA and UDPGA/SAM” for “UDPGA”
T2 sequence (P16662 whole entry): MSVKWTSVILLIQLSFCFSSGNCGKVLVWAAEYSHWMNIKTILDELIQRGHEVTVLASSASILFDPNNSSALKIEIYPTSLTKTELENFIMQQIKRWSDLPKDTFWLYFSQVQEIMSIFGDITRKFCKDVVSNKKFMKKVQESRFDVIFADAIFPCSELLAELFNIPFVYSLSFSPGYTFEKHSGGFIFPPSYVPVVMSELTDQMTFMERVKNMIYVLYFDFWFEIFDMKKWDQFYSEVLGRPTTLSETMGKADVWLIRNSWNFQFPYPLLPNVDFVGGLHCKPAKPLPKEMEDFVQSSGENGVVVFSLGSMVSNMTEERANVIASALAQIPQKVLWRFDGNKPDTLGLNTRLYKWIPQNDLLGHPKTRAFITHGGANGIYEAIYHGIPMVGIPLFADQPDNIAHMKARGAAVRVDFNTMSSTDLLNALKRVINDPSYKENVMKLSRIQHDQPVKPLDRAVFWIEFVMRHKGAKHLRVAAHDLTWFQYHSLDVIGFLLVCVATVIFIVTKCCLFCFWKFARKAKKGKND

[5] = target: T3, Cytochrome P450 2C8 (Homo sapiens, UniProt P10632); assay: Activity of human CYP2C8 expressed in microsomes isolated from baculovirus infected insect cell assessed as enzyme-mediated 3-(4-((6-methoxy-1-methyl-1H-benzo[d]imidazol-2-yl)methoxy)phenyl)-2-(methylthio)propanamide formation at 20 uM after 2 hrs by radio-HPLC/LC-MS/MS analysis in presence of NADPH-generating system/SAM
T3 sequence (P10632 whole entry): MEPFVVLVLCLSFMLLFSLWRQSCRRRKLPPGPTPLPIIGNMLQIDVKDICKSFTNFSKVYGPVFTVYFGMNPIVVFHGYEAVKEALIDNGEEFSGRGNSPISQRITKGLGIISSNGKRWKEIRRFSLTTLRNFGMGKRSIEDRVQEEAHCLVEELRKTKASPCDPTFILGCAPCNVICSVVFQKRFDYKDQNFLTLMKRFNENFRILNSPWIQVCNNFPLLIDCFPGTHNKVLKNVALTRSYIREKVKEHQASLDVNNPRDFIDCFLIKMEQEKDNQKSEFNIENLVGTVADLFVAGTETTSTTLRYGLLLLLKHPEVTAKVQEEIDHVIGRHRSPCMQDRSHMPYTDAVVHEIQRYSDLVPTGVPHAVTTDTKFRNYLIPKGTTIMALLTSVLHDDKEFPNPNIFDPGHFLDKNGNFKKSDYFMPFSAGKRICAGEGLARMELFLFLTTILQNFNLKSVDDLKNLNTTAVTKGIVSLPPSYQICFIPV

[6] = target: Cytochrome P450 2C19 (Homo sapiens, UniProt P33261); assay: Activity of human CYP2C19 expressed in microsomes isolated from baculovirus infected insect cell assessed as enzyme-mediated 2-hydroxy-3-(4-((6-methoxy-1-methyl-1H-benzo[d]imidazol-2-yl)methoxy)phenyl)propanamide formation at 20 uM after 2 hrs by radio-HPLC/LC-MS/MS analysis in presence of NADPH-generating system and NADPH-generating system/SAM
Sequence of Cytochrome P450 2C19 (P33261 whole entry): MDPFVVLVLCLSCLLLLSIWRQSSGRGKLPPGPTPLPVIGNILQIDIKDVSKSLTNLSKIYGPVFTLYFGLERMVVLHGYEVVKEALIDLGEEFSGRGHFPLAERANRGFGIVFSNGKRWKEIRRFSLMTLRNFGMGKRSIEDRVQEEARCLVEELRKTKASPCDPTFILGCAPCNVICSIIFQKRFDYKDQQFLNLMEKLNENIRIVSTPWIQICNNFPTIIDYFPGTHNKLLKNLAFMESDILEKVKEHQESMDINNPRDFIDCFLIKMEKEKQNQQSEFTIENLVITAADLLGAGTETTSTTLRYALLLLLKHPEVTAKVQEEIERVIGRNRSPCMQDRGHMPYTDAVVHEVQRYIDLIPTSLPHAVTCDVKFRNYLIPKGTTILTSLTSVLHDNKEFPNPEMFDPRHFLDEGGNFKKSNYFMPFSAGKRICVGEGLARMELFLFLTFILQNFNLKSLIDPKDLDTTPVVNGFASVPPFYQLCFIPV
Outline: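 Baculovirus/insect-cell microsomes expressing single human CYPs, 1 mg/ml protein, with 50 mM potassium phosphate (pH 7.4) or 100 mM Tris-HCl (pH 7.5). NADPH-generating system: 2 mM NADP⁺, 20 mM glucose 6-phosphate, 2 units/ml G6PDH, 10 mM MgCl₂. [¹⁴C]rivoglitazone at 20 μM, 2 h at 37°C with shaking. Control used insect-cell control supersomes. Stopped with acetonitrile; supernatant concentrated under nitrogen; metabolites analysed by radio-HPLC, LC-MS and LC-MS/MS.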

[7] = system: Liver microsome; assay: Drug level in human liver microsomes treated with [14C]-rivoglitazone at 20 uM after 2 to 4 hrs by radio-HPLC/LC-MS/MS analysis in presence of UDPGA, UDPGA/SAM and NADPH-generating system

| Drug metabolism [1] | Drug metabolism [2] | Drug metabolism [3] | Drug metabolism [4] | Drug metabolism [5] | Drug metabolism [6] | Drug metabolism [7] | SMILES |
| --- | --- | --- | --- | --- | --- | --- | --- |
| metabolite_not_detected | metabolite_detected | metabolite_not_detected | metabolite_detected | metabolite_not_detected | metabolite_detected | – | COc1ccc2nc(COc3ccc(C[14CH]4SC(=O)NC4=O)cc3)n(C)c2c1.Cl (racemic) |
| – | – | – | – | – | – | metabolite_detected | COc1ccc2nc(COc3ccc(CC(S)C(=O)O)cc3)n(C)c2c1 (configuration not stated) |

Source: ChEMBL document CHEMBL3526048, “In vitro metabolism of rivoglitazone, a novel peroxisome proliferator-activated receptor γ agonist, in rat, monkey, and human liver microsomes and freshly isolated hepatocytes” (Drug Metab Dispos, 2011)
